# Measured values pooled from the literature.
# Lines come from different studies, so protocols differ.
# Cell line: T47D
# Read-out: cell growth or viability
SMILES,assay,setting,quantity,value
Cc1c(Cl)c(=O)oc2cc(OCCCCSC#N)ccc12,SRB,,GI50,24 µM
CN(C)c1cccc2c(S(=O)(=O)NCCCCN=C=S)cccc12,MTT,24 h,IC50,21.1 µM
C=C[C@]1(C)C=C2CC[C@H]3C(C)(C)CCC[C@]3(C)[C@H]2CC1,MTT,75 h,IC50,159 µM
Cc1nc(NC(=O)N2CCC[C@H]2C(N)=O)sc1-c1ccnc(C(C)(C)C(F)(F)F)c1,ATP luminescence,5 days,EC50,444 nM
N#CSCCCCOc1ccc2c(-c3ccccc3)cc(=O)oc2c1,SRB,,GI50,34 µM
C[C@H](Nc1ccc2c(c1)OCCn1cc(N3C(=O)OC[C@H]3C(F)F)nc1-2)C(N)=O,ATP luminescence,5 days,EC50,31.2 nM
COC(=O)c1cc(C(C)=NNc2nc(-c3ccc(C)cc3)cs2)ccc1O,MTT,96 h,IC50,24.1 µM
COc1cccc2c1C(=O)c1c(O)c3c(c(O)c1C2=O)C[C@@](O)(C(=O)CO)C[C@@H]3O[C@H]1C[C@H](N)[C@H](O)[C@H](C)O1,MTT,24 h,IC50,75.9 µM
COc1cccc2c1C(=O)c1c(O)c3c(c(O)c1C2=O)C[C@@](O)(C(=O)CO)C[C@@H]3O[C@H]1C[C@H](N)[C@H](O)[C@H](C)O1,MTT,75 h,IC50,0.27 µM
COC(=O)c1cc(C(C)=NNc2nc(-c3ccc4c(c3)OCCCO4)cs2)ccc1O,MTT,96 h,IC50,21.2 µM
CS(=O)(=O)NCCCCN=C=S,MTT,24 h,IC50,26.9 µM
